Screening results from PubChem BioAssay.
A1 apoptosis 2: blocks A1, raising caspase activity; MEF A1-2A-BIM cells, caspase-Glo luminescence, 3 h; percent of clofoctol response, DMSO zero; caspase activation, % (concentration not given with the values); 24,000 tested, under 10 active; AID 2465; in the data active means caspase activation above about 5.9%
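Test system – A1-2A-BIM-expressing MEF cells · Input – 2500 cells/well · Medium – RPMI-1640 growth medium with 10% FBS · Compound dosing – 50 nL pinned compound · Timing – 3 h compound exposure at 37 °C · Technique – Caspase-Glo luminescence (DEVD substrate) · Evaluation – Caspase-3/7 activity from luminescence increase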
INS-1E rescue: preserves ATP levels in cytokine-treated INS-1E cells; INS-1E cytokine-induced death, ATP luminescence, 48 h; normalised: neutral wells 0, positive control 100; protection from cytokine-induced ATP loss, % at 10 µM; 20,000 tested, 0.1% active;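 active means mean replicate protection from cytokine-induced ATP loss at least 50% and at least 75% of replicates each reaching 50%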
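assay system = INS-1E rat insulinoma cells | amount = 8000 cells per well | medium = phenol-red-free RPMI with 5% fetal bovine serum | doses = one compound concentration, pin transfer | timing = 48 h cytokine plus compound treatment, 10 min reagent incubation | also added = IL-1β, TNF-α and IFN-γ cytokine mix | signal = CellTiter-Glo luminescence measuring cellular ATP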
T cruzi intra: inhibitors of intracellular Trypanosoma cruzi. intracellular Trypanosoma cruzi in host cells, plate reader. 22,000 tested, 4.9% active. activity score (inhibition), % at 5.01 µM; in the data active means activity score above about 55%;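 further: parasites and compound incubated about four days before reading; 0% = median of neutral control wells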
An asterisk follows results filed as active; / = no result shown. The full list was thinned out, with hits kept by preference.

SMILES	A1 apoptosis 2	INS-1E rescue	T cruzi intra
Cc1ccc(S(=O)(=O)Nc2ccc3c(c2)C(=O)N([C@@H](C)CO)C[C@@H](C)[C@@H](CN(C)C(=O)Nc2ccc(C(F)(F)F)cc2)O3)cc1	1	-25	68*
O=C(O)CCCCCC(=O)N/N=C/c1ccc(Br)s1	/	11	-16
O=C(NO)c1ccc(C(=O)N/N=C/c2cccnc2Br)cc1	0	-10	5
Cc1ccc(S(=O)(=O)N(C)C[C@H]2Oc3ccc(NC(=O)Nc4ccc(C(F)(F)F)cc4)cc3C(=O)N([C@@H](C)CO)C[C@H]2C)cc1	0	-36	64*
O=C(NO)c1ccc(C(=O)N/N=C/c2cc(Br)cc([N+](=O)[O-])c2O)cc1	-4	8	19
COc1ccc(NC(=O)Nc2ccc3c(c2)C(=O)N([C@@H](C)CO)C[C@@H](C)[C@@H](CN(C)Cc2ccc(C(F)(F)F)cc2)OCCCC[C@H](C)O3)cc1	-1	/	/
C[C@H](CO)N1C[C@H](C)[C@@H](CN(C)Cc2ccc(C(=O)O)cc2)Oc2c(NC(=O)Nc3ccc(C(F)(F)F)cc3)cccc2C1=O	2	6	-12
C[C@H]1CN([C@@H](C)CO)C(=O)Cc2cc(NS(=O)(=O)c3ccc(Cl)cc3)ccc2O[C@@H]1CN(C)Cc1ccc(C(F)(F)F)cc1	/	5	72*
COc1cccc(OC)c1/C=N/NC(=O)CCCCCCC(=O)Nc1ccccc1O	0	2	9
C[C@H](CO)N1C[C@H](C)[C@H](CN(C)Cc2ccc3c(c2)OCO3)Oc2c(NC(=O)Nc3ccc(F)cc3)cccc2C1=O	/	-22	50
C[C@@H]1CN([C@@H](C)CO)C(=O)c2cccc(NC(=O)c3nc4ccccc4s3)c2O[C@@H]1CN(C)C(=O)Nc1ccc(F)cc1	/	-4	7
C[C@H](CO)N1C[C@H](C)[C@H](CN(C)Cc2ccc(Oc3ccccc3)cc2)Oc2c(NC(=O)Nc3cccc4ccccc34)cccc2C1=O	0	-59	66*
C[C@H](CO)N1C[C@H](C)[C@H](CN(C)S(=O)(=O)c2ccc(F)cc2)Oc2ncc(C#Cc3ccc(F)cc3)cc2C1=O	-1	/	66*
O=C(NO)c1ccc(C(=O)N/N=C/c2ccc([N+](=O)[O-])s2)cc1	0	16	38
COc1ccc(NC(=O)Nc2cccc3c2O[C@H](CN(C)Cc2ccc(C(F)(F)F)cc2)[C@H](C)CN([C@@H](C)CO)C3=O)cc1	0	-10	-11
C[C@H](CO)N1C[C@H](C)[C@@H](CN(C)Cc2ccc(C(F)(F)F)cc2)Oc2c(NC(=O)Nc3ccc(F)cc3)cccc2C1=O	0	-36	74*
O=C(C1=C[C@@H](c2ccc3c(c2)Cc2ccccc2-3)C[C@@H](OCc2ccc(CO)cc2)O1)N1CCCCC1	-2	/	/
Cc1noc(C)c1S(=O)(=O)Nc1ccc2c(c1)CC(=O)N([C@H](C)CO)C[C@@H](C)[C@H](CN(C)Cc1ccc(Oc3ccccc3)cc1)O2	/	-7	69*
COc1ccc([C@H]2C[C@H]3C(Br)=CC2C(=O)[C@]32CO2)cc1	0	/	/
C[C@H](CO)N1C[C@H](C)[C@H](CN(C)Cc2ccc(C(=O)Nc3ccccc3N)cc2)Oc2c(NS(=O)(=O)c3ccc(Cl)cc3)cccc2C1=O	1	-6	53
O=C(CCCCCC(=O)Nc1ccccc1O)N/N=C\c1cc(O)ccc1O	0	45	38
C[C@@H]1CN([C@@H](C)CO)C(=O)c2cc(NS(=O)(=O)c3ccc(Cl)cc3)ccc2O[C@@H]1CN(C)Cc1ccc(-c2ccccc2)cc1	1	-52	69*
O=C(N/N=C/c1ccc(-c2ccccc2)c(F)c1)c1ccccn1	-11	-37	-18
C[C@H]1CN([C@@H](C)CO)C(=O)Cc2cc(NC(=O)Nc3cccc4ccccc34)ccc2O[C@@H]1CN(C)Cc1ccc2c(c1)OCO2	0	-22	64*
COC(=O)CCCCCCC(=O)N/N=C/c1ccc(OCC(N)=O)cc1	0	13	-22
SMILES	A1 apoptosis 2	INS-1E rescue	T cruzi intra
C[C@@H]1CCCCO[C@@H](CN(C)Cc2ccc(C(=O)Nc3ccccc3N)cc2)[C@@H](C)CN([C@H](C)CO)C(=O)c2cc(NS(C)(=O)=O)ccc2O1	0	-15	56*
C[C@H](CO)N1C[C@H](C)[C@H](CN(C)Cc2ccc(C(=O)O)cc2)Oc2c(NC(=O)Nc3ccc(C(F)(F)F)cc3)cccc2C1=O	-1	-8	-11
C[C@H](CO)N1C[C@H](C)[C@@H](CN(C)CC2CCCCC2)Oc2ccc(NC(=O)Nc3ccc(F)cc3)cc2CC1=O	0	/	/
O=C(O)CCCCCC(=O)N/N=C/c1ccc(C(F)(F)F)cc1	/	-3	-6
C[C@H](CO)N1C[C@H](C)[C@H](CN(C)CC2CCCCC2)Oc2ccc(NC(=O)Nc3ccc4c(c3)OCO4)cc2CC1=O	0	4	2
C[C@@H]1CN([C@H](C)CO)C(=O)c2cccc(NC(=O)C3CC3)c2O[C@@H]1CN(C)Cc1ccc(Oc2ccccc2)cc1	/	-24	-8
